Converted amounts (≈) assume the structure as drawn. The source made the active and inactive calls. No cut-off for these calls is given here.
Experiments:
Staphylococcus aureus [1] = test: Antimicrobial activity against methicillin-resistant Staphylococcus aureus CCARM 3090 incubated for 24 hrs by microtiter broth dilution method; assay type: functional; settings: CCARM 3090, 24 h
Procedure, shortened: (§1)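 Two-fold serial dilutions of compound in DMSO were made in Mueller Hinton broth in 96-well microtiter plates, with 0.64% DMSO final. Each well was inoculated with an overnight bacterial culture at 5 × 10⁵ cfu/mL and incubated at 37 °C for 24 h. MIC was the lowest concentration showing no visible growth.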

Salmonella typhimurium = test: Antimicrobial activity against Salmonella typhimurium ATCC 14028 incubated for 24 hrs by microtiter broth dilution method; assay type: functional, organism-based; settings: Salmonella enterica subsp. enterica serovar Typhimurium
Procedure, shortened: (§2)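 Two-fold serial dilutions of compounds in DMSO were added to Mueller Hinton broth in 96-well microtiter plates (final 0.64% DMSO). Wells were inoculated with overnight bacterial culture at 5 × 10⁵ cfu/mL and incubated at 37 °C for 24 h. The MIC was the lowest concentration with no visible growth.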

Staphylococcus aureus [2] = test: Antimicrobial activity against methicillin-resistant Staphylococcus aureus CCARM 3635 incubated for 24 hrs by microtiter broth dilution method; assay type: functional; settings: CCARM 3635, 24 h; procedure, shortened: as §1
Staphylococcus aureus [3] = test: Antimicrobial activity against methicillin-sensitive Staphylococcus aureus CCARM 3640 incubated for 24 hrs by microtiter broth dilution method; assay type: functional; settings: CCARM 3640, 24 h; procedure, shortened: as §1
[4] = test system: Staphylococcus epidermidis; test: Antimicrobial activity against Staphylococcus epidermidis ATCC 12228 incubated for 24 hrs by microtiter broth dilution method; assay type: functional; procedure, shortened: as §2
Escherichia coli = test: Antimicrobial activity against Escherichia coli ATCC 11775 incubated for 24 hrs by microtiter broth dilution method; assay type: functional, organism-based; procedure, shortened: as §2
Staphylococcus aureus [5] = test: Antimicrobial activity against methicillin-resistant Staphylococcus aureus CCARM 3634 incubated for 24 hrs by microtiter broth dilution method; assay type: functional; settings: CCARM 3634, 24 h; procedure, shortened: as §1
Staphylococcus aureus [6] = test: Antimicrobial activity against methicillin-sensitive Staphylococcus aureus CCARM 0027 incubated for 24 hrs by microtiter broth dilution method; assay type: functional; settings: CCARM 0027, 24 h; procedure, shortened: as §1
Staphylococcus aureus [7] = test: Antimicrobial activity against methicillin-sensitive Staphylococcus aureus CCARM 0205 incubated for 24 hrs by microtiter broth dilution method; assay type: functional; settings: CCARM 0205, 24 h; procedure, shortened: as §1
Staphylococcus aureus [8] = test: Antimicrobial activity against methicillin-sensitive Staphylococcus aureus CCARM 0204 incubated for 24 hrs by microtiter broth dilution method; assay type: functional; settings: CCARM 0204, 24 h; procedure, shortened: as §1
Bacillus subtilis = test: Antimicrobial activity against Bacillus subtilis ATCC 6633 incubated for 24 hrs by microtiter broth dilution method; assay type: functional; procedure, shortened: as §2
Kocuria rhizophila = test: Antimicrobial activity against Kocuria rhizophila ATCC 9341 incubated for 24 hrs by microtiter broth dilution method; assay type: functional; procedure, shortened: as §2
Klebsiella pneumoniae = test: Antimicrobial activity against Klebsiella pneumoniae ATCC 4352 incubated for 24 hrs by microtiter broth dilution method; assay type: functional, organism-based; procedure, shortened: as §2
Staphylococcus aureus [9] = test: Antimicrobial activity against Staphylococcus aureus ATCC 6538 incubated for 24 hrs by microtiter broth dilution method; assay type: functional; procedure, shortened: as §2
Staphylococcus aureus [10] = test: Antimicrobial activity against methicillin-resistant Staphylococcus aureus CCARM 3089 incubated for 24 hrs by microtiter broth dilution method; assay type: functional; settings: CCARM 3089, 24 h; procedure, shortened: as §1

Row | Compound | MIC (Staphylococcus aureus [1]) [µg/mL] | MIC (Salmonella typhimurium) | MIC (Staphylococcus aureus [2]) [µg/mL] | MIC (Staphylococcus aureus [3]) [µg/mL] | MIC ([4]; ATCC 12228, 24 h) [µg/mL] | MIC (Escherichia coli) | MIC (Staphylococcus aureus [5]) [µg/mL] | MIC (Staphylococcus aureus [6]) [µg/mL] | MIC (Staphylococcus aureus [7]) [µg/mL] | MIC (Staphylococcus aureus [8]) [µg/mL] | MIC (Bacillus subtilis; ATCC 6633, 24 h) [µg/mL] | MIC (Kocuria rhizophila; ATCC 9341, 24 h) [µg/mL] | MIC (Klebsiella pneumoniae) | MIC (Staphylococcus aureus [9]; ATCC 6538, 24 h) [µg/mL] | MIC (Staphylococcus aureus [10]) [µg/mL] | MIC [4] [µg/mL] | MIC (Bacillus subtilis) [µg/mL] | MIC (Kocuria rhizophila) [µg/mL] | MIC (Staphylococcus aureus [9]) [µg/mL]
1 | O=C1O/C(=C\c2ccc(O)c(Br)c2)C(c2ccc(O)c(Br)c2)=C1C(=O)c1cc(Br)c(O)c(Br)c1 [CADIOLIDE C] | 0.25 (≈ 0.349 µM) | inactive | < 0.13 | < 0.13 | 0.4 (≈ 0.559 µM) | inactive | 0.5 (≈ 0.698 µM) | 0.5 (≈ 0.698 µM) | 0.25 (≈ 0.349 µM) | 0.25 (≈ 0.349 µM) | 3.1 (≈ 4.33 µM) | 0.2 (≈ 0.279 µM) | inactive | 0.4 (≈ 0.559 µM) | 0.5 (≈ 0.698 µM) | – | – | – | –
2 | O=C1C=C(c2ccc(O)c(Br)c2)/C(=C/c2cc(Br)c(O)c(Br)c2)O1 [RUBROLIDE J] | 2 (≈ 3.87 µM) | inactive | 2 (≈ 3.87 µM) | 2 (≈ 3.87 µM) | 0.8 (≈ 1.55 µM) | inactive | 2 (≈ 3.87 µM) | 2 (≈ 3.87 µM) | 1 (≈ 1.93 µM) | 2 (≈ 3.87 µM) | 1.6 (≈ 3.09 µM) | 6.3 (≈ 12.2 µM) | inactive | 3.1 (≈ 6 µM) | 4 (≈ 7.74 µM) | – | – | – | –
3 | O=C1O/C(=C\c2cc(Br)c(O)c(Br)c2)C(c2cc(Br)c(O)c(Br)c2)=C1C(=O)c1cc(Br)c(O)c(Br)c1 [CADIOLIDE B] | 1 (≈ 1.14 µM) | inactive | 0.5 (≈ 0.572 µM) | 1 (≈ 1.14 µM) | 3.1 (≈ 3.55 µM) | inactive | 1 (≈ 1.14 µM) | 2 (≈ 2.29 µM) | 2 (≈ 2.29 µM) | 1 (≈ 1.14 µM) | 3.1 (≈ 3.55 µM) | 3.1 (≈ 3.55 µM) | inactive | 3.1 (≈ 3.55 µM) | 1 (≈ 1.14 µM) | – | – | – | –
4 | O=C1O/C(=C\c2cc(Br)c(O)c(Br)c2)C(c2ccc(O)c(Br)c2)=C1C(=O)c1cc(Br)c(O)c(Br)c1 [CADIOLIDE E] | 1 (≈ 1.26 µM) | inactive | 0.5 (≈ 0.629 µM) | 0.25 (≈ 0.315 µM) | 6.3 (≈ 7.93 µM) | inactive | 2 (≈ 2.52 µM) | 2 (≈ 2.52 µM) | 4 (≈ 5.03 µM) | 2 (≈ 2.52 µM) | 3.1 (≈ 3.9 µM) | 0.2 (≈ 0.252 µM) | inactive | 3.1 (≈ 3.9 µM) | 1 (≈ 1.26 µM) | – | – | – | –
5 | O=C1C=C(c2cc(Br)c(O)c(Br)c2)/C(=C/c2cc(Br)c(O)c(Br)c2)O1 [RUBROLIDE A] | 8 (≈ 13.4 µM) | inactive | 8 (≈ 13.4 µM) | 8 (≈ 13.4 µM) | 1.6 (≈ 2.69 µM) | inactive | 8 (≈ 13.4 µM) | 4 (≈ 6.71 µM) | 4 (≈ 6.71 µM) | 4 (≈ 6.71 µM) | 1.6 (≈ 2.69 µM) | 1.6 (≈ 2.69 µM) | inactive | 3.1 (≈ 5.2 µM) | 8 (≈ 13.4 µM) | – | – | – | –
6 | CN[C@H](CC(C)C)C(=O)N[C@H]1C(=O)N[C@@H](CC(N)=O)C(=O)N[C@H]2C(=O)N[C@H]3C(=O)N[C@H](C(=O)N[C@H](C(=O)O)c4cc(O)cc(O)c4-c4cc3ccc4O)[C@H](O)c3ccc(c(Cl)c3)Oc3cc2cc(c3O[C@@H]2O[C@H](CO)[C@@H](O)[C@H](O)[C@H]2O[C@H]2C[C@](C)(N)[C@H](O)[C@H](C)O2)Oc2ccc(cc2Cl)[C@H]1O [VANCOMYCIN] | – | – | – | 0.25 (≈ 0.173 µM) | – | – | – | – | < 0.13 | 0.25 (≈ 0.173 µM) | – | – | – | – | – | – | – | – | –
7 | GENTAMICIN | – | – | – | – | – | – | – | – | – | – | – | – | – | – | – | < 0.02 | 0.05 | 1.6 | < 0.02
8 | O=C1O/C(=C\c2ccc(O)c(Br)c2)C(c2cc(Br)c(O)c(Br)c2)=C1C(=O)c1cc(Br)c(O)c(Br)c1 [CADIOLIDE D] | 0.25 (≈ 0.315 µM) | inactive | 0.25 (≈ 0.315 µM) | 0.25 (≈ 0.315 µM) | 0.8 (≈ 1.01 µM) | inactive | 1 (≈ 1.26 µM) | 0.5 (≈ 0.629 µM) | 0.25 (≈ 0.315 µM) | 0.5 (≈ 0.629 µM) | 6.3 (≈ 7.93 µM) | 1.6 (≈ 2.01 µM) | inactive | 6.3 (≈ 7.93 µM) | 0.5 (≈ 0.629 µM) | – | – | – | –
9 | CC12C[C@@]34C=CC(=O)[C@@](C)(CCC(=O)Nc5c(O)ccc(C(=O)O)c5O)C3[C@H](CC1C4)O2 (stereo partly drawn) [PLATENSIMYCIN] | 8 (≈ 18.1 µM) | – | 8 (≈ 18.1 µM) | 8 (≈ 18.1 µM) | – | – | 8 (≈ 18.1 µM) | 4 (≈ 9.06 µM) | 4 (≈ 9.06 µM) | 4 (≈ 9.06 µM) | – | – | – | – | 8 (≈ 18.1 µM) | – | – | – | –
10 | COc1ccc(C=C2OC(=O)C=C2c2ccc(O)c(Br)c2)cc1 | > 32 | inactive | > 32 | > 32 | 25 (≈ 67 µM) | inactive | > 32 | > 32 | > 32 | > 32 | 50 (≈ 134 µM) | 3.1 (≈ 8.31 µM) | inactive | > 50 | > 32 | – | – | – | –
11 | COc1ccc(C=C2OC(=O)C=C2c2cc(Br)c(O)c(Br)c2)cc1 [RUBROLIDE P] | > 32 | inactive | > 32 | > 32 | 50 (≈ 111 µM) | inactive | > 32 | > 32 | > 32 | > 32 | 50 (≈ 111 µM) | 6.3 (≈ 13.9 µM) | inactive | > 50 | > 32 | – | – | – | –
12 | CCCCCCCCCC(=O)N[C@@H](Cc1c[nH]c2ccccc12)C(=O)N[C@H](CC(N)=O)C(=O)N[C@@H](CC(=O)O)C(=O)N[C@@H]1C(=O)NCC(=O)N[C@@H](CCCN)C(=O)N[C@@H](CC(=O)O)C(=O)N[C@H](C)C(=O)N[C@@H](CC(=O)O)C(=O)NCC(=O)N[C@H](CO)C(=O)N[C@@H]([C@H](C)CC(=O)O)C(=O)N[C@@H](CC(=O)c2ccccc2N)C(=O)O[C@@H]1C | > 32 | – | > 32 | 16 (≈ 9.87 µM) | – | – | > 32 | 16 (≈ 9.87 µM) | 2 (≈ 1.23 µM) | 4 (≈ 2.47 µM) | – | – | – | – | > 32 | – | – | – | –

Source: ChEMBL document CHEMBL2203068, “Antibacterial butenolides from the Korean tunicate Pseudodistoma antinboja” (2012)
